# Measurements as given in ChEMBL document CHEMBL5344463, “Design, Synthesis, and Antifungal Activity of 3-Substituted-2(5H)-Oxaboroles” (ACS Med Chem Lett, 2024).
# Activity calls are given as the source filed them. The calls are words filed in the database; no cut-off is given here.
# Experiments:
# Saccharomyces cerevisiae [1] = assay: Antimicrobial activity against Saccharomyces cerevisiae assessed as growth inhibition at 50 ug/ml in liquid medium by liquid MIC assay; assay type: functional, organism-based; details: dose 50.0 µg/ml
# Procedure, shortened: (§1)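 Single-concentration liquid-medium growth screen of non-spore-forming microbes, run at 50 and 12.5 μg/mL. Growth is read by absorbance.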
# H9c2 = assay: Cytotoxicity against rat H9c2 cells assessed as cell viability at 100 uM incubated for 24 hrs by CCk8 dye assay; assay type: toxicity, cell-based; details: h9c2, 24 h
# Procedure, shortened: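 Rat myoblast H9c2 cells are exposed to 100 μM compound for 24 h. Viability is normalized to PBS no-treatment control. Values are mean ± SEM, n = 3.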
# Erythrocyte = assay: Hemolytic activity in sheep erythrocytes assessed as cell lysis at 50 to 100 uM measured after 1 hr; assay type: toxicity, cell-based, Ovis aries; details: dose 50-100 µM
# Procedure, shortened: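 Erythrocytes are exposed to compound at 50 and 100 μM for 1 h. Lysis is normalized to a Triton X-100 positive control. Values are mean ± SEM, n = 3.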
# Candida albicans [2] = assay: Antifungal activity against Candida albicans assessed as growth inhibition at 50 ug/ml in liquid medium by liquid MIC assay; assay type: functional, organism-based; details: dose 50.0 µg/ml; procedure, shortened: as §1
# Staphylococcus aureus [3] = assay: Antibacterial activity against methicillin-resistant Staphylococcus aureus assessed as growth inhibition incubated for 48 hrs in solid agar medium by solid MIC assay; assay type: functional
# Escherichia coli = assay: Antibacterial activity against Escherichia coli ATCC 25922 assessed as growth inhibition incubated for 48 hrs in liquid medium by microbroth dilution assay; details: ATCC 25922, 48 h
# Staphylococcus aureus [4] = assay: Antibacterial activity against methicillin-resistant Staphylococcus aureus assessed as growth inhibition at 50 ug/ml in liquid medium by liquid MIC assay; assay type: functional, organism-based; details: dose 50.0 µg/ml
# Procedure, shortened: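 Single-point growth-inhibition screen in liquid medium against nonspore-forming organisms. Compound tested at 50 and 12.5 μg/mL, growth read by absorbance, and reported at the 50 μg/mL level.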
# [5] = tested on: Trichophyton mentagrophytes; assay: Antifungal activity against Trichophyton mentagrophytes assessed as growth inhibition incubated for 48 hrs in solid agar medium by solid MIC assay; assay type: functional
# Procedure, shortened: (§2)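 Dose-dependent solid-agar MIC assay for spore-forming fungi (liquid media unusable because mycelia clump and block absorbance). Compound tested at […] in agar. Fungal growth scored visually as white mycelia on the plates. MIC is taken from biological replicates.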
# Penicillium chrysogenum = assay: Antifungal activity against Penicillium chrysogenum assessed as growth inhibition incubated for 48 hrs in solid agar medium by solid MIC assay; assay type: functional; procedure, shortened: as §2
# Aspergillus flavus = assay: Antifungal activity against Aspergillus flavus assessed as growth inhibition incubated for 48 hrs in solid agar medium by solid MIC assay; assay type: functional; procedure, shortened: as §2
# Candida albicans [6] = assay: Antifungal activity against Candida albicans assessed as growth inhibition incubated for 48 hrs in solid agar medium by solid MIC assay; assay type: functional
# Saccharomyces cerevisiae [7] = assay: Antimicrobial activity against Saccharomyces cerevisiae assessed as growth inhibition incubated for 48 hrs in solid agar medium by solid MIC assay; assay type: functional
# Bacillus cereus = assay: Antibacterial activity against Bacillus cereus assessed as growth inhibition incubated for 48 hrs in solid agar medium by solid MIC assay; assay type: functional
# Pseudomonas aeruginosa = assay: Antibacterial activity against Pseudomonas aeruginosa deltaMexAB-OprM assessed as growth inhibition incubated for 48 hrs in solid agar medium by solid MIC assay; assay type: functional
Molecule,Activity (Saccharomyces cerevisiae [1]),Activity (H9c2),Activity (Erythrocyte),Activity (Candida albicans [2]),also measured
OB1OCC=C1c1cccc(F)c1,Active,Non-Toxic,Non-Toxic,–,–
OB1OCC=C1c1ccccc1Cl,Active,–,–,–,–
OB1OCC=C1c1ccc2occc2c1,Active,Non-Toxic,Non-Toxic,Active,–
OB1OCC=C1c1ccc2ccccc2c1,–,Non-Toxic,Non-Toxic,–,–
OB1OCC=C1C1=CCCCC1,Active,–,–,–,–
OB1OCc2cc(F)ccc21 [TAVABOROLE],–,Non-Toxic,Non-Toxic,–,MIC (Staphylococcus aureus [3]): > 50 µg/mL
Cc1ccc(C2=CCOB2O)cc1,Active,Non-Toxic,Non-Toxic,–,MIC (Escherichia coli): 42 µg/mL
COc1cccc(C2=CCOB2O)c1,Active,–,–,–,–
OB1OCC=C1c1ccccc1F,Active,Non-Toxic,Non-Toxic,–,–
OB1OCC=C1c1ccc(OC(F)(F)F)cc1,Active,Non-Toxic,Non-Toxic,Active,–
OB1OCC=C1c1ccccc1,Active,–,–,–,–
OB1OCC=C1c1ccc(Cl)cc1,Active,Non-Toxic,Non-Toxic,Active,–
Cc1cc(F)cc(C2=CCOB2O)c1,Active,Non-Toxic,Non-Toxic,–,MIC (Escherichia coli): > 50 µg/mL
OB1OCC=C1c1cccc(Br)c1,Active,Non-Toxic,Non-Toxic,Active,–
CCCc1ccc(C2=CCOB2O)cc1,Active,Non-Toxic,Non-Toxic,–,–
OB1OCC=C1c1cccc(I)c1,Active,Non-Toxic,Non-Toxic,Active,Activity (Staphylococcus aureus [4]): inactive
CC(C)(C)c1ccc(C2=CCOB2O)cc1,–,Non-Toxic,Non-Toxic,–,–
OB1OCC=C1c1cccs1,Active,–,–,–,MIC (Escherichia coli): 42 µg/mL
OB1OCC=C1c1cccc(Cl)c1,Active,Non-Toxic,Non-Toxic,–,–
NYSTATIN,–,–,–,–,MIC [5]: 3.13 µg/mL; MIC (Penicillium chrysogenum): 1.56 µg/mL; MIC (Aspergillus flavus): 2.6 µg/mL; MIC (Candida albicans [6]): 0.78 µg/mL; MIC (Saccharomyces cerevisiae [7]): 1.56 µg/mL; MIC (Bacillus cereus): > 50 µg/mL; MIC (Staphylococcus aureus [3]): > 50 µg/mL; MIC (Pseudomonas aeruginosa): > 50 µg/mL
Cc1cccc(C2=CCOB2O)c1,Active,Non-Toxic,Non-Toxic,–,–
OB1OCC=C1c1ccc(F)cc1,–,Non-Toxic,Non-Toxic,Active,MIC (Escherichia coli): 42 µg/mL
OB1OCC=C1c1ccc(Br)cc1,Active,Non-Toxic,Non-Toxic,Active,–
